The source made the active and inactive calls. The calls are words filed in the database; no cut-off is given here.
Key:
[1] = Lipophilicity index (Rm) (HPLC); type: physicochemical
L1210 = experiment: Inhibition murine leukemia L1210 cell growth in culture; type: functional, cell-based; conditions: Mus musculus
Procedure, shortened: (§1)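 IC50 is the drug concentration, in nM, that inhibits growth of the cultured cell line by 50%.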

HCT-8 = experiment: Inhibition of human colon tumor (HCT-8) cell growth in culture; type: functional, cell-based; procedure, shortened: as §1
[2] = Selectivity ratio of IC50 of HCT to IC50 of L1210 cell lines; type: functional
P388 [3] = experiment: (§2) Percentage increase in life span of tumor bearing animals compared to non treated, tumor-bearing controls when treated at the optimal dose of 65 mg/kg/day intraperitoneally; IA denotes inactive; type: functional, organism-based; conditions: Mus musculus
Procedure, shortened: (§3)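 Drug was given ip in 0.1 mL 30% v/v ethanol/water. For P388, 10^6 cells were inoculated ip and dosing was on days 1, 5 and 9, with >20% significant. For Lewis lung, 10^6 cells were inoculated iv and dosing was on days 5, 9 and 13, with >40% significant. The read-out is % lifespan increase over untreated controls.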

[4] = test system: Lewis lung carcinoma cell line; experiment: as §2; type: functional, organism-based; conditions: Mus musculus; procedure, shortened: as §3
P388 [5] = experiment: (§4) Percentage increase in life span of tumor bearing animals compared to non treated, tumor-bearing controls when treated at the optimal dose of 100 mg/kg/day intraperitoneally; type: functional; conditions: Mus musculus, P388, ip; route intraperitoneal
[6] = test system: Lewis lung carcinoma cell line; experiment: as §4; type: functional; conditions: Mus musculus, ip, route intraperitoneal
P388 [7] = experiment: Percentage increase in life span of compound-treated, tumor bearing animals compared to non treated, tumor-bearing controls when treated at the optimal dose of 150 mg/kg/day intraperitoneally; type: functional; conditions: Mus musculus, P388, ip; route intraperitoneal
[8] = test system: Lewis lung carcinoma cell line; experiment: (§5) Percentage increase in life span of tumor bearing animals compared to non treated, tumor-bearing controls when treated at the optimal dose of 150 mg/kg/day intraperitoneally; type: functional; conditions: Mus musculus, ip, route intraperitoneal
P388 [9] = experiment: (§6) Percentage increase in life span of tumor bearing animals compared to non treated, tumor-bearing controls when treated at the optimal dose of 65 mg/kg/day intraperitoneally; type: functional; conditions: Mus musculus, P388, ip; route intraperitoneal
[10] = Base strength is expressed as pKa, determined in water at 25 degrees Centigrade by spectrophotometric method.; type: physicochemical
[11] = test system: Lewis lung carcinoma cell line; experiment: Percentage increase in life span of tumor bearing animals compared to non treated, tumor-bearing controls when treated at the optimal dose of 45 mg/kg/day intraperitoneally; type: functional; conditions: Mus musculus, ip, route intraperitoneal
P388 [12] = experiment: Percentage increase in life span of tumor bearing animals compared to non treated, tumor-bearing controls when treated at the optimal dose of 100 mg/kg/day ip (P388); type: functional; conditions: Mus musculus, route intraperitoneal
[13] = test system: Lewis lung carcinoma cell line; experiment: Percentage increase in life span of tumor bearing animals compared to non treated, tumor-bearing controls when treated at the optimal dose of 150 mg/kg/day ip (LL); type: functional; conditions: Mus musculus
[14] = test system: Lewis lung carcinoma cell line; experiment: as §6; type: functional; conditions: Mus musculus, ip, route intraperitoneal
P388 [15] = experiment: Percentage increase in life span of tumor bearing animals compared to non treated, tumor-bearing controls when treated at the optimal dose of 150 mg/kg/day intraperitoneally; IA denotes inactive; type: functional, organism-based; conditions: Mus musculus; procedure, shortened: as §3
P388 [16] = experiment: Percentage increase in life span of tumor (P388 cells) bearing animals compared to non treated, tumor-bearing controls when treated at the optimal dose of 45 mg/kg/day; IA denotes inactive; type: functional, organism-based; conditions: Mus musculus
P388 [17] = experiment: Percentage increase in life span of tumor bearing animals compared to non treated, tumor-bearing controls when treated at the optimal dose of 30 mg/kg/day intraperitoneally; type: functional; conditions: Mus musculus, P388, ip; route intraperitoneal
P388 [18] = experiment: as §5; type: functional; conditions: Mus musculus, P388, ip; route intraperitoneal
P388 [19] = experiment: Percentage increase in life span of tumor bearing animals compared to non treated, tumor-bearing controls when treated at the optimal dose of 13.3 mg/kg/day ip (P388); type: functional; conditions: Mus musculus, route intraperitoneal
[20] = test system: Lewis lung carcinoma cell line; experiment: Percentage increase in life span of tumor bearing animals compared to non treated, tumor-bearing controls when treated at the optimal dose of 20 mg/kg/day ip (LL); type: functional, organism-based; conditions: Mus musculus
P388 [21] = experiment: Percent increase in life span of P388 cells compared to non treated, tumor-bearing controls when treated at the optimal dose of 225 mg/kg/day; IA denotes inactive; type: functional, organism-based; conditions: Mus musculus
P388 [22] = experiment: Percentage increase in life span of tumor bearing animals compared to non treated, tumor-bearing controls when treated at the optimal dose of 225 mg/kg/day ip (P388); type: functional; conditions: Mus musculus, route intraperitoneal

Question: Which Rm [1] does the source give for CNCCNC(=O)c1cccc2cc3ccccc3nc12.Cl.Cl here?
Answer: Its Rm is -0.27.

Question: What about the IC50 (L1210) of the same compound?
Answer: The IC50 was 0.24 µM.

Question: What about the IC50 (HCT-8) of the same compound?
Answer: Its IC50 is 0.62 µM.

Question: What about the Ratio [2] of the same compound?
Answer: The Ratio was 2.6.

Question: And the ILS (P388 [3])?
Answer: The ILS was “inactive”.

Question: And the ILS [4]?
Answer: The ILS was “inactive”.

Question: With CN(C)CCNC(=O)c1cc(Cl)cc2cc3ccccc3nc12.Cl.Cl as the compound, how does the Rm [1] read?
Answer: Its Rm is 0.03.

Question: What about the IC50 (L1210) of the same compound?
Answer: Its IC50 is 0.031 µM.

Question: And the IC50 (HCT-8)?
Answer: Its IC50 is 0.44 µM.

Question: What about the ILS at 100 mg/kg/day (P388 [5]) of the same compound?
Answer: Its ILS at 100 mg/kg/day is 62%.

Question: What about the ILS at 100 mg/kg/day [6] of the same compound?
Answer: Its ILS at 100 mg/kg/day is 219%.

Question: What about the Ratio [2] of the same compound?
Answer: The Ratio was 14.2.

Question: With Cc1cccc2nc3c(C(=O)NCCN(C)C)cccc3cc12.Cl.Cl.O.O as the compound, how does the Rm [1] read?
Answer: Its Rm is -0.12.

Question: What about the IC50 (L1210) of the same compound?
Answer: Its IC50 is 0.14 µM.

Question: What about the IC50 (HCT-8) of the same compound?
Answer: Its IC50 is 0.98 µM.

Question: What about the Ratio [2] of the same compound?
Answer: The Ratio was 7.

Question: And the ILS at 150 mg/kg/day (P388 [7])?
Answer: Its ILS at 150 mg/kg/day is 61%.

Question: And the ILS at 150 mg/kg/day [8]?
Answer: The ILS at 150 mg/kg/day was 60%.

Question: Which results are given for Cc1ccc(C(=O)NCCN(C)C)c2nc3ccccc3cc12.Cl.Cl?
Answer: Rm [1]: 0.1; IC50 (L1210): 0.037 µM; IC50 (HCT-8): 0.4 µM; ILS at 100 mg/kg/day (P388 [5]): 71%; Ratio [2]: 10.8

Question: What does the source list for COc1cccc2cc3cccc(C(=O)NCCN(C)C)c3nc12.Cl?
Answer: ILS at 65 mg/kg/day (P388 [9]): 70%; pKa [10]: 3.87; Rm [1]: -0.31; IC50 (L1210): 0.012 µM; ILS at 45 mg/kg/day [11]: 54%; IC50 (HCT-8): 0.18 µM; Ratio [2]: 15

Question: Which pKa [10] does the source give for COc1cccc2nc3c(C(=O)NCCN(C)C)cccc3cc12.Cl here?
Answer: The pKa was 3.82.

Question: And the Rm [1]?
Answer: The Rm was -0.12.

Question: What about the IC50 (L1210) of the same compound?
Answer: Its IC50 is 0.058 µM.

Question: And the IC50 (HCT-8)?
Answer: Its IC50 is 0.52 µM.

Question: What about the ILS at 100 mg/kg/day (P388 [5]) of the same compound?
Answer: Its ILS at 100 mg/kg/day is 128%.

Question: And the ILS at 100 mg/kg/day [6]?
Answer: The ILS at 100 mg/kg/day was 66%.

Question: What about the Ratio [2] of the same compound?
Answer: The Ratio was 9.

Question: Which results are given for CN(C)CCCCCCNC(=O)c1cccc2cc3ccccc3nc12.Cl?
Answer: Rm [1]: 0.28; ILS at 100 mg/kg/day (P388 [12]): 32%; IC50 (L1210): 0.55 µM; IC50 (HCT-8): 1.96 µM; Ratio [2]: 3.6; ILS [13]: inactive

Question: Which results are given for CN(C)CCNC(=O)c1cccc2cc3c(Cl)cccc3nc12.Cl.Cl.Cl?
Answer: ILS at 65 mg/kg/day (P388 [9]): 102%; ILS at 65 mg/kg/day [14]: 63%; Rm [1]: 0.01; IC50 (L1210): 0.16 µM; IC50 (HCT-8): 0.79 µM; Ratio [2]: 4.9

Question: For CN(C)CCNC(=O)c1ccc2cc3ccccc3nc2c1.Cl.Cl, which pKa [10] is on record?
Answer: The pKa was 3.94.

Question: What about the Rm [1] of the same compound?
Answer: Its Rm is -0.53.

Question: What about the IC50 (L1210) of the same compound?
Answer: Its IC50 is 8.1 µM.

Question: What about the ILS (P388 [15]) of the same compound?
Answer: Its ILS is “inactive”.

Question: With Cc1c2ccccc2nc2c(C(=O)NCCN(C)C)cccc12.Cl.Cl as the compound, how does the pKa [10] read?
Answer: Its pKa is 4.34.

Question: And the Rm [1]?
Answer: Its Rm is -0.33.

Question: And the IA (P388 [16])?
Answer: The IA was “inactive”.

Question: And the IC50 (L1210)?
Answer: Its IC50 is 0.15 µM.

Question: And the IC50 (HCT-8)?
Answer: The IC50 was 0.16 µM.

Question: And the Ratio [2]?
Answer: Its Ratio is 1.1.

Question: What does the source list for COc1cc(C(=O)NCCN(C)C)c2nc3ccccc3cc2c1.Cl.Cl?
Answer: pKa [10]: 3.34; Rm [1]: -0.13; IC50 (L1210): 0.03 µM; IC50 (HCT-8): 0.72 µM; ILS at 100 mg/kg/day (P388 [5]): 99%; ILS at 100 mg/kg/day [6]: 105%; Ratio [2]: 24

Question: Which results are given for COc1ccc(C(=O)NCCN(C)C)c2nc3ccccc3cc12.Cl.Cl?
Answer: pKa [10]: 3.81; ILS at 30 mg/kg/day (P388 [17]): 205%; Rm [1]: -0.13; IC50 (L1210): 0.0088 µM; IC50 (HCT-8): 0.115 µM; Ratio [2]: 13.1

Question: With COc1ccc2nc3c(C(=O)NCCN(C)C)cccc3cc2c1.Cl.Cl as the compound, how does the pKa [10] read?
Answer: The pKa was 3.54.

Question: What about the Rm [1] of the same compound?
Answer: The Rm was -0.22.

Question: And the IC50 (L1210)?
Answer: Its IC50 is 0.64 µM.

Question: What about the IC50 (HCT-8) of the same compound?
Answer: The IC50 was 1.7 µM.

Question: What about the Ratio [2] of the same compound?
Answer: The Ratio was 2.7.

Question: And the ILS at 150 mg/kg/day (P388 [18])?
Answer: Its ILS at 150 mg/kg/day is 91%.

Question: And the ILS at 150 mg/kg/day [8]?
Answer: The ILS at 150 mg/kg/day was 46%.

Question: Which results are given for Cl.Cl.O=C(NCCNCCO)c1cccc2cc3ccccc3nc12?
Answer: ILS at 13.3 mg/kg/day (P388 [19]): 22%; Rm [1]: -0.22; ILS [20]: inactive; IC50 (L1210): 0.24 µM; IC50 (HCT-8): 1.8 µM; Ratio [2]: 7.5

Question: Which pKa [10] does the source give for CN(C)CCNC(=O)c1ccc2nc3ccccc3cc2c1.Cl.Cl here?
Answer: Its pKa is 4.37.

Question: And the Rm [1]?
Answer: Its Rm is -0.57.

Question: And the IC50 (L1210)?
Answer: The IC50 was 9.3 µM.

Question: What about the ILS (P388 [21]) of the same compound?
Answer: Its ILS is “inactive”.

Question: With CN(C)CCCCCNC(=O)c1cccc2cc3ccccc3nc12.Cl as the compound, how does the ILS at 225 mg/kg/day (P388 [22]) read?
Answer: The ILS at 225 mg/kg/day was 34%.

Question: And the Rm [1]?
Answer: The Rm was 0.12.

Question: And the IC50 (L1210)?
Answer: Its IC50 is 0.45 µM.

Question: And the IC50 (HCT-8)?
Answer: Its IC50 is 1.8 µM.

Question: And the Ratio [2]?
Answer: Its Ratio is 4.

Question: And the ILS at 150 mg/kg/day ([13]; route intraperitoneal)?
Answer: The ILS at 150 mg/kg/day was 83%.

Source: ChEMBL document CHEMBL1123878, “Potential antitumor agents. 50. In vivo solid-tumor activity of derivatives of N-[2-(dimethylamino)ethyl]acridine-4-carboxamide” (J Med Chem, 1987)
